Results: ChEMBL document CHEMBL4041496, “Natural-Based Indirubins Display Potent Cytotoxicity toward Wild-Type and T315I-Resistant Leukemia Cell Lines” (J Nat Prod, 2016)
Calls of active or inactive are those of the source. How the calls were made is not given here.

What was measured:
[1] = molecular target: Proto-oncogene tyrosine-protein kinase Src (Homo sapiens, UniProt P12931); test: Inhibition of recombinant c-Src (unknown origin) after 120 mins in presence of [33P]ATP
[2] = molecular target: T1, Aurora kinase A (Homo sapiens, UniProt O14965); test: Inhibition of recombinant Aurora A (unknown origin) after 120 mins in presence of [33P]ATP
T1 sequence (O14965 whole entry): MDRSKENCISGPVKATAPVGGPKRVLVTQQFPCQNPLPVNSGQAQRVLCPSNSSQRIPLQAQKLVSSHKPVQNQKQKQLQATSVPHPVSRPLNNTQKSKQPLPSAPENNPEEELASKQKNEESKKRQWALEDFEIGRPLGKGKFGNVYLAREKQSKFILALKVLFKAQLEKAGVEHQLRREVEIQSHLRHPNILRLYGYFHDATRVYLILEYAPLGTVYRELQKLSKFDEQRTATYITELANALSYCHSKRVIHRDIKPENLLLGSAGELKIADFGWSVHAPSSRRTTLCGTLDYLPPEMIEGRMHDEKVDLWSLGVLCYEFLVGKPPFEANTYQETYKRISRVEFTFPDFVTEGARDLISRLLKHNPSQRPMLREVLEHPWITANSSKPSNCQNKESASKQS

[3] = molecular target: Tyrosine-protein kinase ABL1 (Homo sapiens, UniProt P00519, T315I); test: Inhibition of recombinant ABL1 T315I mutant (unknown origin) after 120 mins in presence of [33P]ATP
[4] = test system: KCL-22; test: Cytotoxicity against human KCL22 cells harboring ABL1 T315I mutant assessed as cell viability at 1 uM after 48 hrs by MTS assay relative to control; assay type: functional; details: for viability at 1 µM: Homo sapiens, KCL-22, 48 h, read-out: Activity
Outline: (§1)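 Single-concentration screen: KCL-22 cells, or KCL-22 cells expressing T315I mutant Bcr-Abl, grown in RPMI-1640 with 10% FBS. Cells were seeded at 10 000/well, held overnight at 37 °C in 5% CO2, then exposed to 1 μM compound for 48 h, with DMSO as vehicle control. Viability was read by MTS tetrazolium-to-formazan conversion, absorbance 490 nm, in triplicate.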

[5] = test system: KCL-22; test: Cytotoxicity against human KCL22 cells assessed as cell viability at 1 uM after 48 hrs by MTS assay relative to control; assay type: functional; details: for viability at 1 µM: Homo sapiens, KCL-22, 48 h, read-out: Activity; outline: as §1
[6] = molecular target: Tyrosine-protein kinase ABL1 (Homo sapiens, UniProt P00519); test: Inhibition of recombinant ABL1 (unknown origin) after 120 mins in presence of [33P]ATP
[7] = molecular target: Tyrosine-protein kinase JAK2 (Homo sapiens, UniProt O60674); test: Inhibition of recombinant JAK2 (unknown origin) after 120 mins in presence of [33P]ATP
[8] = test system: KCL-22; test: Cytotoxicity against human KCL22 cells assessed as reduction in cell viability after 48 hrs by MTS assay; assay type: functional, cell-based
[9] = test system: KCL-22; test: Cytotoxicity against human KCL22 cells harboring ABL1 T315I mutant assessed as reduction in cell viability at 1 uM after 48 hrs by MTS assay; assay type: functional, cell-based; outline: as §1
[10] = test system: KCL-22; test: Cytotoxicity against human KCL22 cells assessed as reduction in cell viability at 1 uM after 48 hrs by MTS assay; assay type: functional, cell-based; outline: as §1

Sequence of Proto-oncogene tyrosine-protein kinase Src (P12931 2-536 limits assumed): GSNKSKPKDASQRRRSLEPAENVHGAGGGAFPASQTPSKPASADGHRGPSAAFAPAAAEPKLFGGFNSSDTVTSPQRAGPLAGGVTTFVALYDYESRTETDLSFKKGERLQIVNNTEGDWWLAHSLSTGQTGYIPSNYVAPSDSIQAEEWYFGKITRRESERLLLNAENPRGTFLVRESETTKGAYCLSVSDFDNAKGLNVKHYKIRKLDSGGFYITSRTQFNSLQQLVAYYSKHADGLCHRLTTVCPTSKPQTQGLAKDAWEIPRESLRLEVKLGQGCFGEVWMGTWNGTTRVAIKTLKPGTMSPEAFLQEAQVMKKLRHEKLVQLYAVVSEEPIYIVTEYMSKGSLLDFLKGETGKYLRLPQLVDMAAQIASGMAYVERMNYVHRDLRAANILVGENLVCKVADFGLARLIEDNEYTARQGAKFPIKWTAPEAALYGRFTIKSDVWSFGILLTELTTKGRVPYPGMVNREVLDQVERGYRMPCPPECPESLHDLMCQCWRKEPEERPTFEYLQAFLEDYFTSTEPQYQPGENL
Sequence of Tyrosine-protein kinase JAK2 (O60674 whole entry): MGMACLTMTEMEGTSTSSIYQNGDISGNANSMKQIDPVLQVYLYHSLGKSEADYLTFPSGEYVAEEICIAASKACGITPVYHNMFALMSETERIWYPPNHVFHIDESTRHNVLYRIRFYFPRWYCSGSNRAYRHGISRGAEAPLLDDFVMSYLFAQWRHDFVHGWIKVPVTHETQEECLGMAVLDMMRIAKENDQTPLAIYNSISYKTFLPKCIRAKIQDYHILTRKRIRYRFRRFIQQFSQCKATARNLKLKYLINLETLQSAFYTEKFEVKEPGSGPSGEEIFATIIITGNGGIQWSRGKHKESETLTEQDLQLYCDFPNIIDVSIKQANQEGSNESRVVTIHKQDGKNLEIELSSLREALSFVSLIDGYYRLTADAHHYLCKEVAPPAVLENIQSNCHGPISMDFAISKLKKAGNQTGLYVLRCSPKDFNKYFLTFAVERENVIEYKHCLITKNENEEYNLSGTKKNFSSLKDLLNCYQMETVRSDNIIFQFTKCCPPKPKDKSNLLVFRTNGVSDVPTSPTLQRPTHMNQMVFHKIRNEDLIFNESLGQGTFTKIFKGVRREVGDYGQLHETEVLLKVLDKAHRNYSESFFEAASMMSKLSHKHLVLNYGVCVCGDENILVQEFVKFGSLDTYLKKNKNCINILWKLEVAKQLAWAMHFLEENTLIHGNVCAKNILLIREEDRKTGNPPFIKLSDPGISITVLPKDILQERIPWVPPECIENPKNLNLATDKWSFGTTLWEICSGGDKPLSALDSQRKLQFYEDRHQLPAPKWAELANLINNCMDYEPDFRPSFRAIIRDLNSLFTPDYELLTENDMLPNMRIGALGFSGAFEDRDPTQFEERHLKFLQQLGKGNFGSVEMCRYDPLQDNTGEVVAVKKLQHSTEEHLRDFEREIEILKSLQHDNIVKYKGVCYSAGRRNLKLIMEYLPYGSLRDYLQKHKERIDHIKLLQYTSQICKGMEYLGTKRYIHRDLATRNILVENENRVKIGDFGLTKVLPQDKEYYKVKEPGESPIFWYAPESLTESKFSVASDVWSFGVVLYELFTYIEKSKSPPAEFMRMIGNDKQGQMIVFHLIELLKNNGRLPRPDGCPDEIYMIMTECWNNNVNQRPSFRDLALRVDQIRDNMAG

| Compound | viability at 1 µM [4] | viability at 1 µM [5] | Activity [9] | Activity [10] | other results |
| --- | --- | --- | --- | --- | --- |
| O=C1Nc2cc(Br)ccc2/C1=C1/Nc2ccccc2/C1=N\OCCN1CCCC1 [listing 1 of 2 here] | – | – | – | – | IC50 [1]: 4.9 nM; IC50 [2]: 79 nM; IC50 [3]: 4560 nM; Activity [4]: <50%; Activity [5]: <50%; IC50 [6]: 106 nM; IC50 [7]: 7460 nM |
| CN1CCN(CCO/N=C2/C(=C3/C(=O)Nc4cc(Br)ccc43)Nc3ccccc32)CC1 | – | – | – | – | Activity [4]: >50%; Activity [5]: <50%; IC50 ([8]; Homo sapiens, KCL-22, 48 h): 900 nM |
| O=C1Nc2cc(Br)ccc2/C1=C1/Nc2ccccc2/C1=N\OCCN1CCNCC1 | – | – | – | – | Activity [4]: >50%; Activity [5]: <50%; IC50 ([8]; kcl-22): 780 nM |
| CN(CCO/N=C1/C(=C2/C(=O)Nc3cc(Br)ccc32)Nc2ccccc21)CC(O)CO (configuration not stated) [listing 1 of 2 here] | < 50% | < 50% | – | – | IC50 [1]: 0.61 nM; IC50 [3]: 194 nM; IC50 [6]: 10.2 nM; IC50 [7]: 589 nM |
| O=C1Nc2cc(Br)ccc2/C1=C1/Nc2ccccc2/C1=N\OCCN1CCN(CCO)CC1 | > 50% | > 50% | – | – | – |
| O=C1Nc2cc(Br)ccc2/C1=C1/Nc2ccccc2/C1=N\OCCN1CCN(CCOCCO)CC1 | < 50% | > 50% | – | – | – |
| CCN(CC)C(=O)O/N=C1/C(=C2/C(=O)Nc3cc(Br)ccc32)Nc2ccccc21 | > 50% | > 50% | – | – | – |
| O=C1Nc2cc(Br)ccc2/C1=C1/Nc2ccccc2/C1=N\OCCN1CCCC1 [listing 2 of 2 here] | < 50% | < 50% | – | – | IC50 [1]: 2.2 nM; IC50 [2]: 175 nM; IC50 [3]: 5940 nM; IC50 [7]: 4410 nM |
| CC(=O)c1ccc(NC(=O)O/N=C2/C(=C3/C(=O)Nc4cc(Br)ccc43)Nc3ccccc32)cc1 | > 50% | > 50% | – | – | – |
| CN(CCO/N=C1/C(=C2/C(=O)Nc3cc(Br)ccc32)Nc2ccccc21)CC(O)CO (configuration not stated) [listing 2 of 2 here] | – | – | – | – | IC50 [1]: < 0.5 nM; IC50 [2]: 9.7 nM; IC50 [3]: 178 nM; Activity [4]: <50%; Activity [5]: <50%; IC50 [6]: 7.2 nM; IC50 [7]: 551 nM |
| CCCCCNC(=O)O/N=C1/C(=C2/C(=O)Nc3cc(Br)ccc32)Nc2ccccc21 | > 50% | > 50% | – | – | – |
| O=C1Nc2cc(Br)ccc2/C1=C1/Nc2ccccc2C1=O | > 50% | > 50% | – | – | – |
| N#Cc1ccc(NC(=O)O/N=C2/C(=C3/C(=O)Nc4cc(Br)ccc43)Nc3ccccc32)cc1 | > 50% | > 50% | – | – | – |
| CC(=O)O/N=C1/C(=C2/C(=O)Nc3cc(Br)c(C)cc32)Nc2ccccc21 | – | – | inactive | inactive | – |
| O=C1Nc2c(F)cccc2/C1=C1/Nc2ccccc2/C1=N\O | – | – | inactive | inactive | – |
| O=C1Nc2c(cccc2C(F)(F)F)/C1=C1/Nc2ccccc2/C1=N\OCCN1CCN(CCO)CC1 | – | – | inactive | inactive | – |
| CN1C(=O)/C(=C2\Nc3ccccc3\C2=N/O)c2cccc(Br)c21 | – | – | inactive | inactive | – |
| COC(=O)c1ccc2c(c1)N/C(=C1\C(=O)Nc3c1cccc3C(F)(F)F)C2=O | – | – | inactive | inactive | – |
| COC(=O)c1ccc2c(c1)NC(=C1\C(=O)Nc3c(Br)cccc31)/C2=N/O | – | – | inactive | inactive | – |
| O=C1Nc2c(I)cccc2/C1=C1/Nc2ccccc2/C1=N\O | – | – | inactive | inactive | – |
| COC(=O)c1ccc2c(c1)C(=N\O)/C(=C1/C(=O)Nc3c1cccc3C(F)(F)F)N2 | – | – | inactive | inactive | – |
| O=C1Nc2c(Br)cccc2/C1=C1/Nc2ccc(C(=O)O)cc2/C1=N\OCCN1CCNCC1 | – | – | inactive | inactive | – |
| O=C1Nc2cc(Br)c([N+](=O)[O-])cc2/C1=C1/Nc2ccccc2C1=O | – | – | inactive | inactive | – |
| O=C(NC(Cl)(Cl)Cl)O/N=C1/C(=C2/C(=O)Nc3cc(Br)ccc32)Nc2ccccc21 | > 50% | > 50% | – | – | – |
| O=C1Nc2c(Cl)cccc2/C1=C1/Nc2ccccc2C1=O | – | – | inactive | inactive | – |
| O=C1Nc2c(Br)cccc2/C1=C1/Nc2ccc(C(=O)O)cc2/C1=N\O | – | – | inactive | inactive | – |
